Assay results reported in publication PMC3217223 (Bioorganic & Medicinal Chemistry, 2009).
Where a name gives a salt, the structure may show the parent alone.

Legend:
Punta Toro virus = assay type: cell-based; settings: microscopy and MTS assay
Coxsackievirus B4 = assay type: cell-based; settings: microscopy and MTS assay
influenza virus A/H3N2 = assay type: cell-based, influenza virus A/Hong Kong/7/87 (H3N2); settings: influenza virus A/H3N2 (A/Hong Kong/7/87); microscopy and MTS assay
sindbis virus = assay type: cell-based; settings: microscopy and MTS assay
influenza virus B = assay type: cell-based, influenza virus B/Hong Kong/5/72; settings: influenza virus B (B/Hong Kong/5/72); microscopy and MTS assay
parainfluenza-3 virus = assay type: cell-based; settings: microscopy and MTS assay
[1] = system: bloodstream form T. brucei (strain 427); assay: T. brucei culturing and drug test; assay type: cell-based, Trypanosoma brucei; settings: for Trypanocidal activity (in words): at concentrations up to 5 mg mL^−1; for Trypanocidal properties (in words): bloodstream form T. brucei
In short: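 Parasites were kept at 37 °C in modified Iscove's medium (pH 7.4) and grown for 48 h with a range of test compound concentrations. Cell density at each concentration was counted by hemocytometer and expressed as percent of untreated control growth. Concentrations giving 50% and 90% growth inhibition (IC₅₀, IC₉₀) were determined. Run in triplicate.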

influenza virus A/H1N1 = assay type: cell-based, influenza virus A/Puerto Rico/8/34 (H1N1); settings: influenza virus A/H1N1 (A/Puerto Rico/8/34); microscopy and MTS assay
[2] = system: vesicular stomatitis virus; assay type: cell-based
vaccinia virus = assay type: cell-based
Reovirus-1 = assay type: cell-based; settings: microscopy and MTS assay
[3] = system: herpes simplex virus type 2; assay type: cell-based; settings: microscopy and MTS assay
[4] = system: herpes simplex virus type 1; assay type: cell-based; settings: microscopy and MTS assay
NMDA receptors = assay type: cell-based; settings: for NMDA receptor antagonism (in words): cerebellar granule neurons, glutamate or NMDA 100 μM + glycine 10 μM
[5] = system: respiratory syncytial virus; assay type: cell-based; settings: microscopy and MTS assay
feline coronavirus = assay type: cell-based; settings: microscopy and MTS assay

SMILES	Antiviral activity (Punta Toro virus)	Antiviral activity (Coxsackievirus B4)	Antiviral activity (influenza virus A/H3N2)	Antiviral activity (sindbis virus)	Antiviral activity (influenza virus B)	Antiviral activity (parainfluenza-3 virus)	Trypanocidal activity (in words) [1]	Antiviral activity (influenza virus A/H1N1)	Antiviral activity [2]	Antiviral activity (vaccinia virus)	Antiviral activity (Reovirus-1)	Antiviral activity [3]	Antiviral activity [4]	NMDA receptor antagonism (in words) (NMDA receptors)	Antiviral activity [5]	Antiviral activity (feline coronavirus)	also measured
c1ccc(CNC23CC4CC(CC(C4)O2)C3)cc1 [Compound 2a, N-Benzyl(2-oxaadamant-1-yl)amine hydrochloride]	None of the tested compounds displayed activity	None of the tested compounds displayed activity	none of the compounds was found to be active	None of the tested compounds displayed activity	none of the compounds was found to be active	None of the tested compounds displayed activity	no activity	none of the compounds was found to be active	None of the tested compounds displayed activity	None of the tested compounds displayed activity	None of the tested compounds displayed activity	None of the tested compounds displayed activity	None of the tested compounds displayed activity	inactive	None of the tested compounds displayed activity	None of the tested compounds displayed activity	
c1ccc(CCNC23CC4CC(CC(C4)O2)C3)cc1 [Compound 2b, N-(2-Phenylethyl)(2-oxaadamant-1-yl)amine hydrochloride]							no activity										
CN(Cc1ccccc1)C12CC3CC(CC(C3)O1)C2 [Compound 3a, N-Benzyl-N-methyl(2-oxaadamant-1-yl)amine]							no activity							inactive			
CN(CCc1ccccc1)C12CC3CC(CC(C3)O1)C2 [Compound 3b, N-Methyl-N-(2-phenylethyl)(2-oxaadamant-1-yl)amine hydrochloride]							no activity										
CNC12CC3CC(CC(C3)O1)C2 [Compound 4, N-Methyl(2-oxaadamant-1-yl)amine hydrochloride]	None of the tested compounds displayed activity	None of the tested compounds displayed activity	none of the compounds was found to be active	None of the tested compounds displayed activity	none of the compounds was found to be active	None of the tested compounds displayed activity	no activity	none of the compounds was found to be active	None of the tested compounds displayed activity	None of the tested compounds displayed activity	None of the tested compounds displayed activity	None of the tested compounds displayed activity	None of the tested compounds displayed activity	inactive	None of the tested compounds displayed activity	None of the tested compounds displayed activity	
c1ccc(CN(Cc2ccccc2)C23CC4CC(CC(C4)O2)C3)cc1 [Compound 8, N,N-Dibenzyl(2-oxaadamant-1-yl)amine]							no activity							inactive			
CC12CC3CC(C1)CC(N)(C3)O2 [Compound 10a, (3-Methyl-2-oxaadamant-1-yl)amine hydrochloride]														inactive			
NC12CC3CC(C1)CC(c1ccccc1)(C3)O2 [Compound 10c, (3-Phenyl-2-oxaadamant-1-yl)amine hydrochloride]	None of the tested compounds displayed activity	None of the tested compounds displayed activity	none of the compounds was found to be active	None of the tested compounds displayed activity	none of the compounds was found to be active	None of the tested compounds displayed activity		none of the compounds was found to be active	None of the tested compounds displayed activity	None of the tested compounds displayed activity	None of the tested compounds displayed activity	None of the tested compounds displayed activity	None of the tested compounds displayed activity	only a weak NMDA receptor antagonist	None of the tested compounds displayed activity	None of the tested compounds displayed activity	
NC12CC3CC(C1)CC(C1CCCCC1)(C3)O2 [Compound 10d, (3-cyclohexyl-2-oxaadamant-1-yl)amine hydrochloride]	None of the tested compounds displayed activity	None of the tested compounds displayed activity	none of the compounds was found to be active	None of the tested compounds displayed activity	none of the compounds was found to be active	None of the tested compounds displayed activity		none of the compounds was found to be active	None of the tested compounds displayed activity	None of the tested compounds displayed activity	None of the tested compounds displayed activity	None of the tested compounds displayed activity	None of the tested compounds displayed activity		None of the tested compounds displayed activity	None of the tested compounds displayed activity	
CN(C)C12CC3CC(CC(C)(C3)O1)C2 [Compound 11a, N,N-Dimethyl(3-methyl-2-oxaadamant-1-yl)amine hydrochloride]														inactive			Trypanocidal activity relative to amantadine ([1]; compared with amantadine): at least 30 times; Trypanocidal activity relative to rimantadine ([1]; compared with rimantadine): approximately twice
CCN(CC)C12CC3CC(CC(CC)(C3)O1)C2 [Compound 12, N,N-Diethyl(3-ethyl-2-oxaadamant-1-yl)amine hydrochloride]																	Potency as NMDA receptor antagonist relative to amantadine (NMDA receptors; compared with amantadine): seven times more potent than amantadine; Potency as NMDA receptor antagonist relative to memantine (NMDA receptors; compared with memantine): ten times less potent than memantine
CCC12CC3CC(C1)CC(NCc1ccccc1)(C3)O2 [Compound 13, N-Benzyl(3-ethyl-2-oxaadamant-1-yl)amine hydrochloride]																	Trypanocidal properties (in words) [1]: no significant trypanocidal properties
CCC12CC3CC(C1)CC(NC)(C3)O2 [Compound 15, N-Methyl(3-ethyl-2-oxaadamant-1-yl)amine hydrochloride]	None of the tested compounds displayed activity	None of the tested compounds displayed activity	none of the compounds was found to be active	None of the tested compounds displayed activity	none of the compounds was found to be active	None of the tested compounds displayed activity		none of the compounds was found to be active	None of the tested compounds displayed activity	None of the tested compounds displayed activity	None of the tested compounds displayed activity	None of the tested compounds displayed activity	None of the tested compounds displayed activity		None of the tested compounds displayed activity	None of the tested compounds displayed activity	Trypanocidal properties (in words) [1]: no significant trypanocidal properties
